Activity calls are given as the source filed them.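 The calls were made as follows: active = inhibition of 50% or more; inactive = inhibition below 50%.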
Target: Diacylglycerol lipase-beta (Mus musculus) (UniProt Q91WC9)
Assay: DAGLb inhibitors by competitive gel ABPP, late-stage follow-up, biochemical, in-gel fluorescence, overexpressed mouse DAGLb, triazole urea library (AID 602303)
Settings: HEK293T membrane overexpressing mouse DAGLb, gel ABPP FP-Rh; at 0.5 µM; stronger effect = higher value
In short: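 test system = HEK293T membranes overexpressing mouse DAGLb | buffer or medium = DPBS | compound dosing = one concentration, 0.5 µM | timing = 30 min compound plus 30 min probe, 37 °C | detection = SDS-PAGE with in-gel fluorescence scanning of probe-labeled bands | read-out basis = percent inhibition from band integrated optical density, normalized to DMSO and background | controls = high DMSO only, low gel background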

Diacylglycerol lipase-beta (Mus musculus), sequence (Q91WC9 whole entry, looked up): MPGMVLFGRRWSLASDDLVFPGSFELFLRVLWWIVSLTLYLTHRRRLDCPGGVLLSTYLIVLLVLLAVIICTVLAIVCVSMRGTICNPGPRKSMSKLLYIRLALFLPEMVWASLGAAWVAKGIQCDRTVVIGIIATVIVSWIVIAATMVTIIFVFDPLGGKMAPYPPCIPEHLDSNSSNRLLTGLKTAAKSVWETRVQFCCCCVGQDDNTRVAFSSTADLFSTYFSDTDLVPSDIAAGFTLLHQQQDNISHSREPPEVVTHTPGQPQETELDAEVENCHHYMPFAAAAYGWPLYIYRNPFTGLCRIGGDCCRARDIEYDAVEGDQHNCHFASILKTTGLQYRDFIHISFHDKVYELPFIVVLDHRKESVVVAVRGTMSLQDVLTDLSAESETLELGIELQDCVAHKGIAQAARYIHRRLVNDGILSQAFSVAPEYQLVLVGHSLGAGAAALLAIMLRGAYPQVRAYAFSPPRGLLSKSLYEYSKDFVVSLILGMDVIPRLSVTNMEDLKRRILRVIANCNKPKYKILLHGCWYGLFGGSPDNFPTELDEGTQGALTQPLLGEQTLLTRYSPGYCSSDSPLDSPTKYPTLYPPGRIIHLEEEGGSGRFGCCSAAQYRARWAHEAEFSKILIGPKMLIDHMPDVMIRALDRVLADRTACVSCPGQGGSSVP

| Structure (SMILES) | inhibition |
| --- | --- |
| C=CCN(CC=C)C(=O)n1ncc(C(O)(c2ccccc2)c2ccccc2)n1 | 60% |
| O=C(N1CCCCC1)n1ncc(-c2ccc(Oc3ccccc3)cc2)n1 | 40% (inactive) |
| COCCCC1CCCCN1C(=O)n1ncc(C(O)(c2ccccc2)c2ccccc2)n1 (configuration not stated) | 5% (inactive) |
| O=C(N1CCCC1)n1ccnn1 | 30% (inactive) |
| O=C(N1CCCCC1)n1ccnn1 | 20% (inactive) |
| O=C(N1CCOCC1)n1ncc(-c2cc(F)cc(F)c2)n1 | 20% (inactive) |
| CC1CCN(C(=O)n2ncc(C(O)(c3ccccc3)c3ccccc3)n2)CC1 | 10% (inactive) |
| O=C(N(c1ccccc1)c1ccccc1)n1ccnn1 | 5% (inactive) |
| COc1ccc2cc(-c3cnn(C(=O)N4CCCCC4)n3)ccc2c1 | 20% (inactive) |
| CC(C)(O)c1cnn(C(=O)N2CCC(C(C)(C)C)CC2)n1 | 45% (inactive) |
| C=CCN(CC=C)C(=O)n1ccnn1 | 25% (inactive) |
| O=C(N1CCCC1)n1ncc(-c2ccc(Oc3ccccc3)cc2)n1 | 45% (inactive) |
| O=C(N1CCCC1)n1ncc(-c2cc(F)cc(F)c2)n1 | 10% (inactive) |
| CC(C)(C)C1CCN(C(=O)n2ncc(C(O)(c3ccccc3)c3ccccc3)n2)CC1 | 45% (inactive) |
| COC1CCN(C(=O)n2ncc(C(O)(c3ccccc3)c3ccccc3)n2)CC1 | 0% (inactive) |
| O=C(N1CCCC1)n1ncc(C2(O)CCCCC2)n1 | 25% (inactive) |
| CC(C)(O)c1cnn(C(=O)N2CCCCC2)n1 | 25% (inactive) |
| C=CCN(CC=C)C(=O)n1ncc(-c2ccccc2)n1 | 5% (inactive) |
| CC1CCN(C(=O)n2ncc(C(C)(C)O)n2)CC1 | 35% (inactive) |
| O=C(N(c1ccccc1)c1ccccc1)n1ncc(C(O)(c2ccccc2)c2ccccc2)n1 | 65% |
| O=C(N1CCC(Cc2ccccc2)CC1)n1ncc(C(O)(c2ccccc2)c2ccccc2)n1 | 30% (inactive) |
| CN(C)C(=O)n1ccnn1 | 0% (inactive) |
| O=C(N1CCCC1)n1ncc(-c2ccc(OC(F)(F)F)cc2)n1 | 15% (inactive) |
| O=C(N1CCCCC1)n1ncc(C(O)c2ccccc2)n1 (configuration not stated) | 5% (inactive) |
| O=C(N1CCc2ccccc2C1)n1ncc(C(O)(c2ccccc2)c2ccccc2)n1 | 35% (inactive) |
| O=C(N1CCCC1)n1ncc(-c2ccc(-c3ccccc3)cc2)n1 | 25% (inactive) |

| Structure (SMILES) | inhibition |
| --- | --- |
| O=C(n1ccnn1)n1c2ccccc2c2ccccc21 | 25% (inactive) |
| O=C(N1CCCC1)n1ncc(C(O)(c2ccccc2)c2ccccc2)n1 | 0% (inactive) |
| CC(C)(O)c1cnn(C(=O)N2CCCC2)n1 | 25% (inactive) |
| O=C(N1CCC(C(O)(c2ccccc2)c2ccccc2)CC1)n1ncc(C(O)(c2ccccc2)c2ccccc2)n1 | 30% (inactive) |
| O=C(N1CCCC1)n1ncc(-c2ccccc2)n1 | 35% (inactive) |
| COc1ccc2cc(-c3cnn(C(=O)N4CCCC4)n3)ccc2c1 | 20% (inactive) |
| CCC1CCCCN1C(=O)n1ncc(C(O)(c2ccccc2)c2ccccc2)n1 (configuration not stated) | 10% (inactive) |
| O=C(N1CCOCC1)n1ncc(-c2ccccc2)n1 | 0% (inactive) |
| O=C(N1CCCCC1Cc1ccccc1)n1ncc(C(O)(c2ccccc2)c2ccccc2)n1 (configuration not stated) | 95% |
| O=C(N1CCOCC1)n1ccnn1 | 40% (inactive) |
| CN(C(=O)n1ccnn1)c1ccccc1 | 25% (inactive) |
| CCN(CC)C(=O)n1ccnn1 | 0% (inactive) |
| C=CCN(CC=C)C(=O)n1ncc(-c2cc(F)cc(F)c2)n1 | 25% (inactive) |
| O=C(N1CCOCC1)n1ncc(-c2ccc(OC(F)(F)F)cc2)n1 | 40% (inactive) |
| O=C(OC(c1ccccc1)c1cnn(C(=O)N2CCCCC2)n1)N1CCCCC1 (configuration not stated) | 15% (inactive) |
| O=C(N1CCCC1)n1ncc(-c2ccc([N+](=O)[O-])cc2)n1 | 35% (inactive) |
| O=C(N1CCC(C(O)(c2ccccc2)c2ccccc2)CC1)n1nccn1 | 15% (inactive) |
| CC(C)(C)C1CCN(C(=O)n2ncc(C3(O)CCCCC3)n2)CC1 | 20% (inactive) |
| C=CCN(CC=C)C(=O)n1ncc(-c2ccc(OC(F)(F)F)cc2)n1 | 50% |
| O=C(N1CCCCC1)n1ncc(C(O)(c2ccccc2)c2ccccc2)n1 | 10% (inactive) |
| CC(C)(C)C1CCN(C(=O)n2nccn2)CC1 | 35% (inactive) |
| O=C(N1CCOCC1)n1ncc(C(O)(c2ccccc2)c2ccccc2)n1 | 15% (inactive) |
| COCC1CCCCN1C(=O)n1ncc(C(O)(c2ccccc2)c2ccccc2)n1 (configuration not stated) | 15% (inactive) |
| O=C(N1CCCC1)n1ncc(-c2ccc(Cl)c(Cl)c2)n1 | 30% (inactive) |
| CCN(CC)C(=O)n1ncc(C(O)(c2ccccc2)c2ccccc2)n1 | 5% (inactive) |
| CN1CCN(C(=O)n2ccnn2)CC1 | 35% (inactive) |
